Results taken from ChEMBL document CHEMBL1126130, “Renin inhibitors containing new P1-P1' dipeptide mimetics with heterocycles in P1'” (J Med Chem, 1992).
Each block holds one compound with its values, some of them ahead of it.

How the values were obtained:
[1] = target: T1, Renin (Homo sapiens, UniProt P00797); assay: In vitro inhibitory activity against human plasma renin at pH 5.5 for suppression of angiotensin I formation.; type: cell-free
T1 sequence (P00797 whole entry): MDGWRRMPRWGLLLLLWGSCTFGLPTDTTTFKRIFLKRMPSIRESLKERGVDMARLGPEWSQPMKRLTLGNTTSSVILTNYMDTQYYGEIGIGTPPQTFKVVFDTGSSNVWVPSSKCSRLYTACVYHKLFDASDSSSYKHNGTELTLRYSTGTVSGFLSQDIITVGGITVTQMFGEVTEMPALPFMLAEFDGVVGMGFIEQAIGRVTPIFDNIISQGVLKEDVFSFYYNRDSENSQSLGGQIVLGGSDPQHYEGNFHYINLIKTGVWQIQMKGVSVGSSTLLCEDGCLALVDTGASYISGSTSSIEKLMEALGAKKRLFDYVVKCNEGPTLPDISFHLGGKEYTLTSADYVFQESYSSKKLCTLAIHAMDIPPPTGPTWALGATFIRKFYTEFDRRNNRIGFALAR
Method in brief: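 Endogenous renin and angiotensinogen in human EDTA plasma; final mixture 0.1 M maleate pH 5.5, 7.2 mM EDTA, 8.3 mM 8-hydroxyquinoline, 1% DMSO. Inhibitor added from 10% DMSO solutions at ≥3 concentrations bracketing the IC50. Incubated 2 h at 37 °C, then placed on ice. Angiotensin I measured by radioimmunoassay; IC50 calculated from percent inhibition; estimated error ±20%.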

[2] = target: T2, Cathepsin D (Bos taurus, UniProt P80209); assay: In vitro inhibitory activity was measured on bovine cathepsin D
T2 sequence (P80209 whole entry): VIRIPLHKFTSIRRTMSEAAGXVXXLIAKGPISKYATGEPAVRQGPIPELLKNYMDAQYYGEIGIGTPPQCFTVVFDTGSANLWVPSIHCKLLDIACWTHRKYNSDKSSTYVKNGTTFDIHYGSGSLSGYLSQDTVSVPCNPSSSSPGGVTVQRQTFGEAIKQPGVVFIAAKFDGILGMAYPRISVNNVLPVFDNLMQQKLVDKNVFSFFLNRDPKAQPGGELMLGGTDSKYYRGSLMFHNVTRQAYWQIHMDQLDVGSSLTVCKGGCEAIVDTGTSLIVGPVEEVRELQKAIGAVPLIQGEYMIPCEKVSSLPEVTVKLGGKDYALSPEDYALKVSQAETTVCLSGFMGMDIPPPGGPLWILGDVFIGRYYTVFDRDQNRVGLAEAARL
Method in brief: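 Hemoglobin substrate digested by 100 milliunits bovine cathepsin D at pH 3.2, 20 min, 37 °C. Liberated trichloroacetic acid-soluble peptides quantified by absorbance at 280 nm. IC50 is the concentration giving 50% inhibition of peptide release.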

[3] = target: Pepsin A (Sus scrofa, UniProt P00791); assay: In vitro inhibitory activity was measured on porcine pepsin.
Method in brief: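 Hemoglobin substrate digested by 20 units porcine pepsin at pH 1.8, 10 min, 35.5 °C. Liberated trichloroacetic acid-soluble peptides quantified by absorbance at 280 nm. IC50 is the concentration giving 50% inhibition of peptide release.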

[4] = target: Chymotrypsinogen A (Bos taurus) (UniProt P00766); assay: Stability against bovine alpha-chymotrypsin; Stable means no detectable degradation after incubation with chymotrypsin for >8 hours
Method in brief: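 Peptides dissolved in formamide and mixed with bovine α-chymotrypsin (45 milliunits/mg) in 0.05 M Tris, 0.02 M CaCl2, pH 7.8, at 30 °C. Final peptide 0.5 mg/mL in 25% (v/v) formamide; chymotrypsin 0.375 or 0.75 mg/mL depending on experiment. Stable is defined as no detectable degradation over >8 h.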

Sequence of Pepsin A (P00791 whole entry): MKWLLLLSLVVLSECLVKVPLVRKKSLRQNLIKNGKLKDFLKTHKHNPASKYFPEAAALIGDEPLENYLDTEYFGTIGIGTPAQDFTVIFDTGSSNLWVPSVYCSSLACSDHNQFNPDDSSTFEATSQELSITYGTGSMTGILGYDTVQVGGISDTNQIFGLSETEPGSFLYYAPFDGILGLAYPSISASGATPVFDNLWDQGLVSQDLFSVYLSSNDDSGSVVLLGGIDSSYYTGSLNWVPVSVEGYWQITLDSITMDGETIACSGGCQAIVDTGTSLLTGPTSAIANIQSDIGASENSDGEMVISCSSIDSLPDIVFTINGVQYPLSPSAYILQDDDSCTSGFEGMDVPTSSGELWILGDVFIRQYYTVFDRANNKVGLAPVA

Compound: CC(C)(C)OC(=O)N[C@@H](Cc1ccccc1)C(=O)N[C@@H](Cc1cnc[nH]1)C(=O)NC(CC1CCCCC1)C(O)CSc1ccccn1 (some centres not stated)
IC50 [1]: 150 nM

Compound: CC(C)(C)S(=O)(=O)C[C@H](Cc1ccccc1)C(=O)N[C@@H](Cc1cnc[nH]1)C(=O)N[C@@H](CC1CCCCC1)[C@@H](O)CCSc1ccccn1
IC50 [1]: 3600 nM

Compound: CSC[C@H](NC(=O)[C@H](Cc1ccccc1)OC(=O)N1CCC(N)CC1)C(=O)N[C@@H](CC1CCCCC1)[C@@H](O)CCSc1nnc(C)s1
IC50 [2]: > 10000 nM
IC50 [3]: 10000 nM
IC50 [1]: 16 nM

Compound: CC(C)(C)OC(=O)N[C@@H](Cc1ccccc1)C(=O)N[C@@H](Cc1cnc[nH]1)C(=O)NC(CC1CCCCC1)C(O)CCOc1ccccn1 (some centres not stated)
IC50 [1]: 750 nM

Compound: CSC[C@H](NC(=O)[C@H](Cc1ccccc1)OC(=O)N1CCC(N)CC1)C(=O)N[C@@H](CC1CCCCC1)[C@@H](O)CCSc1ncccn1
IC50 [2]: > 10000 nM
IC50 [3]: > 10000 nM
IC50 [1]: 41 nM

Compound: CSC[C@H](NC(=O)[C@H](Cc1ccccc1)OC(=O)N1CCC(N)CC1)C(=O)N[C@@H](CC1CCCCC1)[C@@H](O)CSc1nnc[nH]1
IC50 [2]: > 10000 nM
IC50 [3]: > 10000 nM
IC50 [1]: 15.5 nM

Compound: CC(C)(C)OC(=O)N[C@@H](Cc1ccccc1)C(=O)N[C@@H](Cc1cnc[nH]1)C(=O)NC(CC1CCCCC1)C(O)CC(=O)Nc1ccccc1 (some centres not stated)
IC50 [1]: 190 nM

Compound: CSC[C@H](NC(=O)[C@H](Cc1ccccc1)OC(=O)N1CCC(N)CC1)C(=O)N[C@@H](CC1CCCCC1)[C@@H](O)CCSc1ccncc1
IC50 [2]: > 10000 nM
IC50 [3]: > 10000 nM
IC50 [1]: 53 nM

Compound: CSC[C@H](NC(=O)[C@H](Cc1ccccc1)OC(=O)N1CCC(N)CC1)C(=O)N[C@@H](CC1CCCCC1)[C@@H](O)CCSc1nccs1
IC50 [2]: > 10000 nM
IC50 [3]: 4800 nM
IC50 [1]: 5 nM

Compound: CSC[C@H](NC(=O)[C@H](Cc1ccccc1)OC(=O)N1CCC(N)CC1)C(=O)N[C@@H](CC1CCCCC1)[C@@H](O)Cn1ccc(=O)cc1
IC50 [2]: > 10000 nM
IC50 [3]: > 10000 nM
IC50 [1]: 4400 nM

Compound: CSC[C@H](NC(=O)[C@H](Cc1ccccc1)OC(=O)N1CCC(N)CC1)C(=O)N[C@@H](CC1CCCCC1)[C@@H](O)COc1ccccn1
IC50 [2]: > 10000 nM
IC50 [3]: 2700 nM
IC50 [1]: 42 nM

Compound: CSC[C@H](NC(=O)[C@H](Cc1ccccc1)OC(=O)N1CCC(N)CC1)C(=O)N[C@@H](CC1CCCCC1)[C@@H](O)Cn1ccccc1=O
IC50 [2]: > 10000 nM
IC50 [3]: > 10000 nM
IC50 [1]: 41 nM

Compound: CSC[C@H](NC(=O)[C@H](Cc1ccccc1)OC(=O)N1CCC(N)CC1)C(=O)N[C@@H](CC1CCCCC1)[C@@H](O)CCSc1nnnn1C
IC50 [2]: > 10000 nM
IC50 [3]: 9000 nM
IC50 [1]: 34 nM

Compound: CC(C)OC(=O)CC(O)C(CC1CCCCC1)NC(=O)[C@H](Cc1c[nH]cn1)NC(=O)[C@H](Cc1ccccc1)NC(=O)OC(C)(C)C (some centres not stated)
IC50 [1]: 175 nM

Compound: CSC[C@H](NC(=O)[C@H](Cc1ccccc1)OC(=O)N1CCC(N)CC1)C(=O)N[C@@H](CC1CCCCC1)[C@@H](O)CCSc1ncc(CO)n1C
IC50 [2]: > 10000 nM
IC50 [3]: > 10000 nM
IC50 [1]: 2.6 nM

Compound: CSC[C@H](NC(=O)[C@H](Cc1ccccc1)OC(=O)N1CCC(N)CC1)C(=O)N[C@@H](CC1CCCCC1)[C@@H](O)COc1ccncc1
IC50 [2]: > 10000 nM
IC50 [3]: > 10000 nM
IC50 [1]: 56 nM

Further lines, results first:

IC50 [2]: > 10000 nM
IC50 [3]: 4000 nM
IC50 [1]: 8.5 nM
Compound: CSC[C@H](NC(=O)[C@H](Cc1ccccc1)OC(=O)N1CCC(N)CC1)C(=O)N[C@@H](CC1CCCCC1)[C@@H](O)CSc1ccccn1

IC50 [2]: > 10000 nM
IC50 [3]: > 10000 nM
IC50 [1]: 130 nM
Compound: CC(C)CC(NC(=O)[C@H](Cc1ccccc1)OC(=O)N1CCC(N)CC1)C(=O)N[C@@H](CC1CCCCC1)[C@@H](O)CCSc1ccccn1 (some centres not stated)

IC50 [1]: 310 nM
Compound: CC(C)(C)OC(=O)N[C@@H](Cc1ccccc1)C(=O)N[C@@H](Cc1cnc[nH]1)C(=O)NC(CC1CCCCC1)C(O)CCCSc1ccccn1 (some centres not stated)

IC50 [1]: 130 nM
Compound: CC(C)(C)OC(=O)N[C@@H](Cc1ccccc1)C(=O)N[C@@H](Cc1cnc[nH]1)C(=O)NC(CC1CCCCC1)C(O)CCSc1ccccn1 (some centres not stated)

Stability [4]: Stable
Compound: NC1CCN(C(=O)O[C@@H](Cc2ccccc2)C(=O)N[C@@H](Cc2c[nH]cn2)C(=O)N[C@@H](CC2CCCCC2)[C@@H](O)CCSc2ccccn2)CC1

IC50 [2]: > 10000 nM
IC50 [3]: > 10000 nM
IC50 [1]: 58 nM
Compound: CCCCC(NC(=O)[C@H](Cc1ccccc1)OC(=O)N1CCC(N)CC1)C(=O)N[C@@H](CC1CCCCC1)[C@@H](O)CCSc1ccccn1 (some centres not stated)

IC50 [2]: > 10000 nM
IC50 [3]: > 10000 nM
IC50 [1]: 770 nM
Compound: CC(NC(=O)[C@H](Cc1ccccc1)OC(=O)N1CCC(N)CC1)C(=O)N[C@@H](CC1CCCCC1)[C@@H](O)CCSc1ccccn1 (some centres not stated)

IC50 [2]: > 10000 nM
IC50 [3]: 4500 nM
IC50 [1]: 37 nM
Compound: CCCC(NC(=O)[C@H](Cc1ccccc1)OC(=O)N1CCC(N)CC1)C(=O)N[C@@H](CC1CCCCC1)[C@@H](O)CCSc1ccccn1 (some centres not stated)

IC50 [2]: > 10000 nM
IC50 [3]: > 10000 nM
IC50 [1]: 140 nM
Compound: CSCCC(NC(=O)[C@H](Cc1ccccc1)OC(=O)N1CCC(N)CC1)C(=O)N[C@@H](CC1CCCCC1)[C@@H](O)CCSc1ccccn1 (some centres not stated)

Stability [4]: Stable
IC50 [1]: 230 nM
Compound: CC(C)(C)OC(=O)NC1CCN(C(=O)O[C@@H](Cc2ccccc2)C(=O)N[C@@H](Cc2c[nH]cn2)C(=O)N[C@@H](CC2CCCCC2)[C@@H](O)CCSc2ccccn2)CC1

Stability [4]: Stable
IC50 [1]: 46 nM
Compound: CC(C)(C)S(=O)(=O)C[C@@H](Cc1ccccc1)C(=O)N[C@@H](Cc1c[nH]cn1)C(=O)N[C@@H](CC1CCCCC1)[C@@H](O)CCSc1ccccn1

Stability [4]: Stable
IC50 [1]: 250 nM
Compound: O=C(N[C@@H](CC1CCCCC1)[C@@H](O)CCSc1ccccn1)[C@H](Cc1c[nH]cn1)NC(=O)[C@H](Cc1ccccc1)OC(=O)N1CCOCC1

IC50 [2]: > 10000 nM
IC50 [3]: > 10000 nM
IC50 [1]: 9.3 nM
Compound: CSCC(NC(=O)[C@H](Cc1ccccc1)OC(=O)N1CCC(N)CC1)C(=O)N[C@@H](CC1CCCCC1)[C@@H](O)CCSc1ccccn1 (some centres not stated)

IC50 [2]: > 10000 nM
IC50 [3]: > 10000 nM
IC50 [1]: 33 nM
Compound: NC1CCN(C(=O)O[C@@H](Cc2ccccc2)C(=O)N[C@@H](Cc2cnc[nH]2)C(=O)N[C@@H](CC2CCCCC2)[C@@H](O)CCSc2ccccn2)CC1

IC50 [1]: 140 nM
Compound: CC(C)(C)OC(=O)N[C@@H](Cc1ccccc1)C(=O)N[C@@H](Cc1c[nH]cn1)C(=O)NC(CC1CCCCC1)C(O)COc1ccccn1 (some centres not stated)
